Key:
pUC19 plasmid DNA [1] = assay: Thermal; assay type: binding; conditions: pUC19, phosphate buffer, 37 °C, 24 h, up to 5 : 1 BP : MC ratio
[2] = reference value, CD3OD; cited from earlier work
[3] = Singlet oxygen quantum yield by 1274 nm emission in CD3OD; assay type: physicochemical; conditions: 450 nm excitation, under air, 298 K
A549 cells [4] = assay: Confocal microscopy of mitochondrial potential; assay type: cell-based, human; conditions: A549, TMRE and DRAQ5 staining, green light 75 J cm^–2
[5] = test system: A431 and A549 cancer cells; assay type: cell-based, human; conditions: 520 nm, 75 J cm^–2, compared to the dark control; maximum
In short: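 Photo index is the ratio of dark EC50 to green-light EC50 (520 nm, 60 min, 75 J cm–2). Light was applied after 6 h or 24 h dark pre-incubation with test compound (37 °C, 7% CO2). EC50 is the concentration giving 50% viability loss versus untreated wells.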

A549 cells [6] = assay: Annexin V-FITC/propidium iodide flow cytometry; assay type: cell-based, human; conditions: A549, green light irradiation
In short: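 A549 cells were treated with test compound (1.5 μM or 10 μM, by complex) for 6 h in the dark. They then received 1 h green light (520 nm, 75 J cm–2) followed by 24 h dark incubation, or were kept dark throughout (31 h). Annexin V-FITC (525 nm) and propidium iodide (670 nm) were read by flow cytometry. Quadrants: lower left live, lower right apoptotic, upper left necrotic, upper right secondary necrotic.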

[7] = Dark stability in aqueous and DMSO solutions; assay type: physicochemical
In short: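 Test compound solutions in D2O or DMSO were kept in the dark, with DMSO also held at –20 °C, and monitored over time. Chloride effect in aqueous solution was probed by adding NaCl up to 0.15 M.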

pUC19 plasmid DNA [8] = assay: Photoinduced binding to plasmid DNA, agarose gel; conditions: pUC19, 50 : 1 BP : MC, λirr = 520 nm, 5–60 min
In short: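 pUC19 plasmid was mixed with test compound (50:1 BP:MC) and irradiated at 520 nm for 5, 15, 30, 45 or 60 min. Controls were dark and irradiated DNA alone and a dark 50:1 sample. Cisplatin was included as a reference. Agarose gel with lambda DNA marker; linear dimer, open circular and supercoiled forms were scored.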

[9] = Photosubstitution quantum yield under blue light; assay type: physicochemical; conditions: blue light irradiation 450 nm, in water
Water solubility = assay type: physicochemical
A549 cells [10] = assay: Cell fractionation and ruthenium uptake by ICP-MS; assay type: cell-based, human
In short: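 A549 cells were exposed to test compound for 6 h in the dark, then harvested. Cytosol, membrane, nuclei and cytoskeleton fractions were separated. Ruthenium in each fraction was quantified by ICP-MS.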

Molecule | dark thermal DNA binding (pUC19 plasmid DNA [1]) | quantum yield of 1O2 generation (Φref) [2] | quantum yield of 1O2 generation (Φ1O2) [3] | effect of light irradiation on mitochondria and nuclear DNA (A549 cells [4]) | photo-indices (increase in cytotoxicity after green light vs dark) [5] | type of cell death (photocytotoxicity) (A549 cells [6]) | dark stability of DMSO solution ([7]; DMSO, –20 °C) | stability of Ru–S bond with dmso ligand ([7]; aqueous or DMSO solutions, 298 K) | hydrolysis of chloride ligand ([7]; upon dissolution in deionized water or D2O) | photoinduced DNA binding (pUC19 plasmid DNA [8]) | photosubstitution quantum yield (ΦPS) [9] | solubility in water (Water solubility) | preference for the membrane fraction (intracellular distribution) (A549 cells [10]; A549, 6 h in the dark at EC50 concentration, cell fractionation) | total uptake (ruthenium) (A549 cells [10]; A549, 6 h in the dark at concentration corresponding to the EC50 value, ICP-MS)
N.N.[Cl][Pt][Cl] [Cisplatin, cis-diamineplatinum(II) dichloride, reference compound] | typical DNA binding results |  |  |  |  |  |  |  |  |  |  |  |  | 
[Cl][Ru][Cl].c1ccc(-c2ccccn2)nc1.c1ccc(-c2ccccn2)nc1.c1ccc(-c2ccccn2)nc1 [[Ru(bpy)3]Cl2] |  | 73% |  |  |  |  |  |  |  |  |  |  |  | 
[Ru(biqbpy)(dmso)Cl]Cl [[1]Cl] | negligible binding |  | 1.3% | diminished the mitochondrial membrane potential and induced chromosomal condensation | up to 22 | apoptosis without any sign of necrosis | stable in the dark at –20 °C for at least six months | remained stable | immediately hydrolysed | significant retardation of the SC form | 0.3% | water-soluble | strong | 16 ng/10^6 cells

— paper PMC6018302 (Chemical Science, 2016)
